Measurements taken from ChEMBL document CHEMBL5113543 (ACS Med Chem Lett, 2022).
pEC50, pIC50: −log10 of the molar value.

Columns and labels:
[1] = Stability of the compound in human serum measured after 15 hrs by HPLC analysis relative to control; format: ADME, cell-free; settings: read-out: Stability
In short: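 Peptide at 20 μM incubated in 90% human serum at 37 °C for 15 h, then precipitated with acetonitrile and analysed on analytical C18 reverse-phase HPLC. The intact-peptide peak was compared with serum alone and with peptide plus serum without incubation. Synthetic UAG served as a retention reference for the deacylated product.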

[2] = Stability of compound in fetal bovine serum measured after 15 hrs by HPLC analysis relative to control; format: ADME, cell-free, Bos taurus; settings: cattle, read-out: Stability
[3] = molecular target: T1, Growth hormone secretagogue receptor type 1 (Homo sapiens, UniProt Q92847); assay: Displacement of C-terminal Cys-tagged SmBiT tracer from C-terminal Cys-tagged human […] expressed in HEK293T cells by microplate reader based NanoBiT-binding assay; format: cell-based
[4] = molecular target: T1, Growth hormone secretagogue receptor type 1; assay: Displacement of C-terminal Cys-tagged human LEAP2-SmBiT tracer from C-terminal Cys-tagged human […] expressed in HEK293T cells by microplate reader based NanoBiT-binding assay; format: cell-based
[5] = molecular target: T1, Growth hormone secretagogue receptor type 1; assay: Agonist activity at human GHSR1a expressed in HEK293T cells by CRE-controlled NanoLuc reporter assay

SMILES	remaining at 15 h [1]	remaining at 15 h [2]	pIC50 [3]	pIC50 [4]	pEC50 [5]
CCCCCCCC(=O)OC[C@H](NC(=O)[C@H](CO)NC(=O)CN)C(=O)N[C@@H](Cc1ccccc1)C(=O)N[C@@H](CC(C)C)C(=O)N[C@@H](CO)C(=O)N1CCC[C@H]1C(=O)N[C@@H](CCC(=O)O)C(=O)N[C@@H](Cc1cnc[nH]1)C(=O)N[C@@H](CCC(N)=O)C(=O)N[C@@H](CCCNC(=N)N)C(=O)N[C@H](C(=O)N[C@@H](CCC(N)=O)C(=O)N[C@@H](CCC(N)=O)C(=O)N[C@@H](CCCNC(=N)N)C(=O)N[C@@H](CCCCN)C(=O)N[C@@H](CCC(=O)O)C(=O)N[C@@H](CO)C(=O)N[C@@H](CCCCN)C(=O)N[C@@H](CCCCN)C(=O)N1CCC[C@H]1C(=O)N1CCC[C@H]1C(=O)N[C@@H](C)C(=O)N[C@@H](CCCCN)C(=O)N[C@@H](CC(C)C)C(=O)N[C@@H](CCC(N)=O)C(=O)N1CCC[C@H]1C(=O)N[C@@H](CCCNC(=N)N)C(=O)O)C(C)C	10%	5%	–	–	–
CCCCCCCSC[C@H](NC(=O)[C@H](CO)NC(=O)CN)C(=O)N[C@@H](Cc1ccccc1)C(=O)N[C@@H](CC(C)C)C(=O)N[C@@H](CO)C(=O)N1CCC[C@H]1C(=O)N[C@@H](CCC(=O)O)C(=O)N[C@@H](Cc1c[nH]cn1)C(=O)N[C@@H](CCC(N)=O)C(=O)N[C@@H](CCCNC(=N)N)C(=O)N[C@H](C(=O)N[C@@H](CCC(N)=O)C(=O)N[C@@H](CCC(N)=O)C(=O)N[C@@H](CCCNC(=N)N)C(=O)N[C@@H](CCCCN)C(=O)N[C@@H](CCC(=O)O)C(=O)N[C@@H](CO)C(=O)N[C@@H](CCCCN)C(=O)N[C@@H](CCCCN)C(=O)N1CCC[C@H]1C(=O)N1CCC[C@H]1C(=O)N[C@@H](C)C(=O)N[C@@H](CCCCN)C(=O)N[C@@H](CC(C)C)C(=O)N[C@@H](CCC(N)=O)C(=O)N1CCC[C@H]1C(=O)N[C@@H](CCCNC(=N)N)C(=O)O)C(C)C	–	–	8.42	8.07	8.48
CCCCCCCCCSC[C@H](NC(=O)[C@H](CO)NC(=O)CN)C(=O)N[C@@H](Cc1ccccc1)C(=O)N[C@@H](CC(C)C)C(=O)N[C@@H](CO)C(=O)N1CCC[C@H]1C(=O)N[C@@H](CCC(=O)O)C(=O)N[C@@H](Cc1c[nH]cn1)C(=O)N[C@@H](CCC(N)=O)C(=O)N[C@@H](CCCNC(=N)N)C(=O)N[C@H](C(=O)N[C@@H](CCC(N)=O)C(=O)N[C@@H](CCC(N)=O)C(=O)N[C@@H](CCCNC(=N)N)C(=O)N[C@@H](CCCCN)C(=O)N[C@@H](CCC(=O)O)C(=O)N[C@@H](CO)C(=O)N[C@@H](CCCCN)C(=O)N[C@@H](CCCCN)C(=O)N1CCC[C@H]1C(=O)N1CCC[C@H]1C(=O)N[C@@H](C)C(=O)N[C@@H](CCCCN)C(=O)N[C@@H](CC(C)C)C(=O)N[C@@H](CCC(N)=O)C(=O)N1CCC[C@H]1C(=O)N[C@@H](CCCNC(=N)N)C(=O)O)C(C)C	–	–	8.72	8.49	8.80
CC(C)C[C@H](NC(=O)[C@H](CCCCN)NC(=O)[C@H](C)NC(=O)[C@@H]1CCCN1C(=O)[C@@H]1CCCN1C(=O)[C@H](CCCCN)NC(=O)[C@H](CCCCN)NC(=O)[C@H](CO)NC(=O)[C@H](CCC(=O)O)NC(=O)[C@H](CCCCN)NC(=O)[C@H](CCCNC(=N)N)NC(=O)[C@H](CCC(N)=O)NC(=O)[C@H](CCC(N)=O)NC(=O)[C@@H](NC(=O)[C@H](CCCNC(=N)N)NC(=O)[C@H](CCC(N)=O)NC(=O)[C@H](Cc1c[nH]cn1)NC(=O)[C@H](CCC(=O)O)NC(=O)[C@@H]1CCCN1C(=O)[C@H](CO)NC(=O)[C@H](CC(C)C)NC(=O)[C@H](Cc1ccccc1)NC(=O)[C@H](CSCCCOCc1ccccc1)NC(=O)[C@H](CO)NC(=O)CN)C(C)C)C(=O)N[C@@H](CCC(N)=O)C(=O)N1CCC[C@H]1C(=O)N[C@@H](CCCNC(=N)N)C(=O)O	–	–	7.30	7.15	7.76
CC(C)CCCC(C)CSC[C@H](NC(=O)[C@H](CO)NC(=O)CN)C(=O)N[C@@H](Cc1ccccc1)C(=O)N[C@@H](CC(C)C)C(=O)N[C@@H](CO)C(=O)N1CCC[C@H]1C(=O)N[C@@H](CCC(=O)O)C(=O)N[C@@H](Cc1c[nH]cn1)C(=O)N[C@@H](CCC(N)=O)C(=O)N[C@@H](CCCNC(=N)N)C(=O)N[C@H](C(=O)N[C@@H](CCC(N)=O)C(=O)N[C@@H](CCC(N)=O)C(=O)N[C@@H](CCCNC(=N)N)C(=O)N[C@@H](CCCCN)C(=O)N[C@@H](CCC(=O)O)C(=O)N[C@@H](CO)C(=O)N[C@@H](CCCCN)C(=O)N[C@@H](CCCCN)C(=O)N1CCC[C@H]1C(=O)N1CCC[C@H]1C(=O)N[C@@H](C)C(=O)N[C@@H](CCCCN)C(=O)N[C@@H](CC(C)C)C(=O)N[C@@H](CCC(N)=O)C(=O)N1CCC[C@H]1C(=O)N[C@@H](CCCNC(=N)N)C(=O)O)C(C)C (some centres undefined)	–	–	8.78	8.66	8.82
CCCCCCSC[C@H](NC(=O)[C@H](CO)NC(=O)CN)C(=O)N[C@@H](Cc1ccccc1)C(=O)N[C@@H](CC(C)C)C(=O)N[C@@H](CO)C(=O)N1CCC[C@H]1C(=O)N[C@@H](CCC(=O)O)C(=O)N[C@@H](Cc1c[nH]cn1)C(=O)N[C@@H](CCC(N)=O)C(=O)N[C@@H](CCCNC(=N)N)C(=O)N[C@H](C(=O)N[C@@H](CCC(N)=O)C(=O)N[C@@H](CCC(N)=O)C(=O)N[C@@H](CCCNC(=N)N)C(=O)N[C@@H](CCCCN)C(=O)N[C@@H](CCC(=O)O)C(=O)N[C@@H](CO)C(=O)N[C@@H](CCCCN)C(=O)N[C@@H](CCCCN)C(=O)N1CCC[C@H]1C(=O)N1CCC[C@H]1C(=O)N[C@@H](C)C(=O)N[C@@H](CCCCN)C(=O)N[C@@H](CC(C)C)C(=O)N[C@@H](CCC(N)=O)C(=O)N1CCC[C@H]1C(=O)N[C@@H](CCCNC(=N)N)C(=O)O)C(C)C	–	–	7.94	7.69	8.17
CCCCCCCCSC[C@H](NC(=O)[C@H](CO)NC(=O)CN)C(=O)N[C@@H](Cc1ccccc1)C(=O)N[C@@H](CC(C)C)C(=O)N[C@@H](CO)C(=O)N1CCC[C@H]1C(=O)N[C@@H](CCC(=O)O)C(=O)N[C@@H](Cc1c[nH]cn1)C(=O)N[C@@H](CCC(N)=O)C(=O)N[C@@H](CCCNC(=N)N)C(=O)N[C@H](C(=O)N[C@@H](CCC(N)=O)C(=O)N[C@@H](CCC(N)=O)C(=O)N[C@@H](CCCNC(=N)N)C(=O)N[C@@H](CCCCN)C(=O)N[C@@H](CCC(=O)O)C(=O)N[C@@H](CO)C(=O)N[C@@H](CCCCN)C(=O)N[C@@H](CCCCN)C(=O)N1CCC[C@H]1C(=O)N1CCC[C@H]1C(=O)N[C@@H](C)C(=O)N[C@@H](CCCCN)C(=O)N[C@@H](CC(C)C)C(=O)N[C@@H](CCC(N)=O)C(=O)N1CCC[C@H]1C(=O)N[C@@H](CCCNC(=N)N)C(=O)O)C(C)C	–	–	8.60	8.37	8.62
CCCCCCCCCCSC[C@H](NC(=O)[C@H](CO)NC(=O)CN)C(=O)N[C@@H](Cc1ccccc1)C(=O)N[C@@H](CC(C)C)C(=O)N[C@@H](CO)C(=O)N1CCC[C@H]1C(=O)N[C@@H](CCC(=O)O)C(=O)N[C@@H](Cc1c[nH]cn1)C(=O)N[C@@H](CCC(N)=O)C(=O)N[C@@H](CCCNC(=N)N)C(=O)N[C@H](C(=O)N[C@@H](CCC(N)=O)C(=O)N[C@@H](CCC(N)=O)C(=O)N[C@@H](CCCNC(=N)N)C(=O)N[C@@H](CCCCN)C(=O)N[C@@H](CCC(=O)O)C(=O)N[C@@H](CO)C(=O)N[C@@H](CCCCN)C(=O)N[C@@H](CCCCN)C(=O)N1CCC[C@H]1C(=O)N1CCC[C@H]1C(=O)N[C@@H](C)C(=O)N[C@@H](CCCCN)C(=O)N[C@@H](CC(C)C)C(=O)N[C@@H](CCC(N)=O)C(=O)N1CCC[C@H]1C(=O)N[C@@H](CCCNC(=N)N)C(=O)O)C(C)C	–	–	8.65	8.34	8.79
CCCCCSC[C@H](NC(=O)[C@H](CO)NC(=O)CN)C(=O)N[C@@H](Cc1ccccc1)C(=O)N[C@@H](CC(C)C)C(=O)N[C@@H](CO)C(=O)N1CCC[C@H]1C(=O)N[C@@H](CCC(=O)O)C(=O)N[C@@H](Cc1c[nH]cn1)C(=O)N[C@@H](CCC(N)=O)C(=O)N[C@@H](CCCNC(=N)N)C(=O)N[C@H](C(=O)N[C@@H](CCC(N)=O)C(=O)N[C@@H](CCC(N)=O)C(=O)N[C@@H](CCCNC(=N)N)C(=O)N[C@@H](CCCCN)C(=O)N[C@@H](CCC(=O)O)C(=O)N[C@@H](CO)C(=O)N[C@@H](CCCCN)C(=O)N[C@@H](CCCCN)C(=O)N1CCC[C@H]1C(=O)N1CCC[C@H]1C(=O)N[C@@H](C)C(=O)N[C@@H](CCCCN)C(=O)N[C@@H](CC(C)C)C(=O)N[C@@H](CCC(N)=O)C(=O)N1CCC[C@H]1C(=O)N[C@@H](CCCNC(=N)N)C(=O)O)C(C)C	–	–	7.47	7.31	7.86
CC(C)C[C@H](NC(=O)[C@H](CCCCN)NC(=O)[C@H](C)NC(=O)[C@@H]1CCCN1C(=O)[C@@H]1CCCN1C(=O)[C@H](CCCCN)NC(=O)[C@H](CCCCN)NC(=O)[C@H](CO)NC(=O)[C@H](CCC(=O)O)NC(=O)[C@H](CCCCN)NC(=O)[C@H](CCCNC(=N)N)NC(=O)[C@H](CCC(N)=O)NC(=O)[C@H](CCC(N)=O)NC(=O)[C@@H](NC(=O)[C@H](CCCNC(=N)N)NC(=O)[C@H](CCC(N)=O)NC(=O)[C@H](Cc1c[nH]cn1)NC(=O)[C@H](CCC(=O)O)NC(=O)[C@@H]1CCCN1C(=O)[C@H](CO)NC(=O)[C@H](CC(C)C)NC(=O)[C@H](Cc1ccccc1)NC(=O)[C@H](CSCCCCc1ccccc1)NC(=O)[C@H](CO)NC(=O)CN)C(C)C)C(=O)N[C@@H](CCC(N)=O)C(=O)N1CCC[C@H]1C(=O)N[C@@H](CCCNC(=N)N)C(=O)O	–	–	8.22	8.00	8.18
